Compound activity (PubChem)
MrgX1 agonist: agonists of human MrgX1 receptor, primary screen, HEK293 cells, Fluo-4 calcium flux | Fluo-4 calcium fluorescence, agonist mode; active compounds read high | Mas-related G-protein coupled receptor member X1 (Homo sapiens), Q96LB2 | AID 588627, 2011 | 310,000 tested, 0.44% active | B-score at 10 µM;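 active = calcium response B-score plate-corrected fluorescence ratio at least 3 library SD, with starting fluorescence B-score inside 5 SD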
Target sequence (Q96LB2 whole entry, looked up): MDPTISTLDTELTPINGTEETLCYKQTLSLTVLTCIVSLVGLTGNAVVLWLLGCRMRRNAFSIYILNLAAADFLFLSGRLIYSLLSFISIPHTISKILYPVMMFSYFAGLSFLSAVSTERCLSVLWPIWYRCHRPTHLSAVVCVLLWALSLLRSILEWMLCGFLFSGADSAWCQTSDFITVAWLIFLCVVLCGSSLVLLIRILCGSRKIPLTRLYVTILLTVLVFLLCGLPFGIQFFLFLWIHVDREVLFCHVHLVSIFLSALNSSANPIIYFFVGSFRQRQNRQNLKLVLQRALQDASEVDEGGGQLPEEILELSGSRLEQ
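Material: MrgX1-expressing HEK293 cells; input: 15,000 cells per well; doses: test compound given as first of three sequential additions; schedule: overnight plating before 1 h dye loading; technique: Fluo-4 NW calcium-flux fluorescence, kinetic read; evaluation: baseline-normalised fluorescence change ratio, B-scored; control set: plate-wise positive and negative controls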
MrgX1 antagonist: antagonists of human MrgX1 receptor, primary screen, HEK293 cells, Fluo-4 calcium flux; Mas-related G-protein coupled receptor member X1 (Homo sapiens), Q96LB2; BAM8-22 antagonism; active compounds read low; B-score at 10 µM; 310,000 tested, 1.3% active; AID 588676, 2011;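 active = calcium-response B-score plate-corrected more than 3 library SD below zero, starting fluorescence within 5 deviations, no agonist response on first addition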;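 also: peak minus trough fluorescence over baseline after final BAM8-22 challenge near maximal dose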
RGS4 inh: RGS4 inhibitors, primary screen, cell-based, HEK293 M3R inducible RGS4, calcium flux; B-score at 10 µM; 310,000 tested, 0.45% active; Fluo-4 calcium flux; active compounds read high; triggered by carbachol at its EC20;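 active = B-score, a plate-corrected calcium signal, over three deviations above library mean, with baseline fluorescence within five deviations of library mean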;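 also: RGS4 expression induced by doxycycline in cells with stable M3 receptor; B-score is computed from the integrated fluorescence ratio over baseline after carbachol; higher B-score means a larger calcium signal and so more RGS4 inhibition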
Target sequence (P49798 whole entry, looked up): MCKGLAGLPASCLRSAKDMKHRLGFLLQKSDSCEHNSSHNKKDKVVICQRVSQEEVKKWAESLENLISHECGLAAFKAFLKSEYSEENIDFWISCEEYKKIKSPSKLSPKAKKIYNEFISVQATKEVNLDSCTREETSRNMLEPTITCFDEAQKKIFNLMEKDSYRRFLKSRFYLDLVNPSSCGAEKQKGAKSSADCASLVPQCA
MrgX1 PAM: positive allosteric modulators of MrgX1, primary screen, HEK293 cells, Fluo-4 calcium flux; Mas-related G-protein coupled receptor member X1 (Homo sapiens), Q96LB2; FDSS; active compounds read high; B-score at 10 µM; 310,000 tested, 0.63% active;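 active = plate-corrected calcium response at least 3 library SD above typical, normal starting fluorescence, not activating the receptor alone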;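 also: compound read alongside a low EC10 to EC30 dose of BAM8-22 agonist; peak minus trough fluorescence over baseline measured at the second addition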
RGS4 pot: RGS4 potentiators or activators, primary screen, cell-based, HEK293 M3R inducible RGS4, calcium flux. carbachol calcium flux Fluo4; active compounds read low. B-score at 10 µM. 310,000 tested, 0.92% active. AID 463111, 2010;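 active = B-score of the integrated calcium signal more than 4 SD below the library mean, with starting fluorescence not abnormally high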;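 also: negative B-score means reduced calcium response which marks RGS4 activation or potentiation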
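Also added: carbachol at ECmax as muscarinic agonist stimulus; Assay system: HEK293 cells with stable M3R and inducible RGS4; Timing: overnight RGS4 induction, 30 min dye load 37 °C, 20 min compound RT; Measured by: Fluo4-AM (2 µM) calcium-flux fluorescence, kinetic read.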
MrgX1 antag conf: MrgX1 receptor antagonists, duplicate retest, confirmation, HEK293 cells, Fluo-4 calcium flux; shares compounds with MrgX1 antagonist; 2,300 tested, 19% active; BAM8-22 calcium flux; active compounds read low; remaining BAM8-22 calcium response % of control (active compounds read low), % at 10 µM;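 active = remaining agonist calcium response no higher than 100% minus 3 SD of agonist-only control wells, with starting fluorescence near control levels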;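 also: agonist BAM8-22 given at a near maximal EC90 to ECmax level; peak minus minimum fluorescence divided by baseline after agonist addition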
HEK293 Ca flux: nonspecific calcium signal in parental HEK293, confirmation, counter-screen for MrgX1 antagonist project, parental HEK293 cells, Fluo-4 calcium flux. Fluo-4 calcium fluorescence, FDSS. shares compounds with MrgX1 antagonist. fluorescence ratio F(max-min)/F0 at 10 µM. 4,000 tested, 2% active;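 active = duplicate-averaged calcium fluorescence ratio at least three times the standard deviation of buffer wells, a nonspecific response in parental cells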
HEK293 Ca counter: calcium response in parental HEK293 cells, primary screen, counter-screen for MrgX1 allosteric activator project, cell-based, Fluo-4 calcium flux, duplicate. shares compounds with MrgX1 antagonist. Fluo-4 fluorescence ratio; active compounds read high. fluorescence ratio F(max-min)/F0 at 10 µM. 4,000 tested, 0.4% active;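 active = calcium fluorescence ratio, averaged over duplicates, at least 3 SD of the buffer-well ratio, meaning a nonspecific response in receptor-free cells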;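 also: untransfected parental HEK293 lacking MrgX1 used as counterscreen for MrgX1 allosteric activators; fluorescence change taken during the second addition on a kinetic imager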
HEK293 Ca cntr2: calcium response in parental HEK293 cells, primary screen, counter-screen for MrgX1 agonist project, cell-based, Fluo-4 calcium flux, duplicate, agonist mode; shares compounds with MrgX1 antagonist; Fluo-4 calcium fluorescence (FDSS); active compounds read high; fluorescence ratio F(max-min)/F0 at 10 µM; 4,000 tested, 8.7% active;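 active = calcium fluorescence ratio at least three times the spread of buffer wells, meaning a non-specific response in parental cells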
Hits are given with their value; 0 = inactive; - = no result given. In the library only some 3.5% were active in any assay of this set; here they are far more common.

SMILES	MrgX1 agonist	MrgX1 antagonist	RGS4 inh	MrgX1 PAM	RGS4 pot	MrgX1 antag conf	HEK293 Ca flux	HEK293 Ca counter	HEK293 Ca cntr2
CCOC(=O)Cc1csc(NC(=O)Nc2cccc(Cl)c2)n1	0	-7.4	0	0	0	0	0	0	0
CCOC(=O)Cc1nnc(Nc2cccc(O)c2)c2ccccc12	0	-6.3	0	0	0	0	0	0	0
Cc1nc2c(-c3ccc(Cl)cc3)cnn2c2c1CCC2	0	-5.1	0	0	0	0	0	0	0
CCOC(=O)c1c(NC(=O)OC)sc(C(=O)N(CC)CC)c1C	0	-4.71	0	0	0	0	0	0	0
COC(=O)c1cccc(Nc2ncnc3sccc23)c1	0	-4.52	0	0	0	0	0	0	0
c1ccc(N2CCN(c3ncnc4sc5c(c34)CCC5)CC2)cc1	0	0	0	0	0	-	-	-	-
COC(=O)C1=C(C(=O)OC)[C@@H]2Nc3ccccc3[C@@]23C[C@@H](C(=O)OC)N(C(=O)CC(C)C)C3=N1	0	0	0	0	0	-	-	-	-
COC(=O)c1cc(NC(=O)c2ccc(-c3ccccc3)cc2)ccc1Cl	0	-8.1	0	0	0	0	0	0	0
O=C(COC(=O)c1ccc(O)cc1)Nc1ccc(OC(F)F)cc1	0	0	0	0	0	-	-	-	-
CCOC(=O)c1ccc(NC(=O)/C=C/c2cccs2)cc1	0	0	0	0	0	-	-	-	-
Cc1ccc(-c2ccccc2)n1-c1ccc(C(=O)O)cc1	0	-4.6	0	0	0	78%	0	0	0
CN(C)C(CNC(=O)CCc1nc2sc3c(c2c(=O)[nH]1)CCCC3)c1ccccc1 (stereo not given)	0	-6.5	0	0	0	0	0	0	0
CCCCC1=CC2=C(c3ccco3)C(=O)C(C)(OC(=O)c3ccc(OC)cc3)C(=O)C2=CN1C(CO)CO (stereo not given)	0	0	0	0	0	-	-	-	-
COc1ccc(CNc2oc(COc3ccccc3)nc2C#N)cc1	0	0	0	0	0	-	-	-	-
CCn1ncc(S(=O)(=O)N2CCN(c3cccc(OC)c3)CC2)c1C	0	0	0	0	0	-	-	-	-
CN(C)c1ccc(-c2nnn(CC(=O)NCc3ccc4c(c3)OCO4)n2)cc1	0	0	0	0	0	-	-	-	-
COCCCNC(=O)Cn1cnc2sc(C)c(S(=O)(=O)N3CC(C)CC(C)C3)c2c1=O (stereo not given)	0	0	0	0	0	-	-	-	-
COc1ccc(C(=O)Nc2ccc(C(=O)N3CCC(C)CC3)cc2)cc1OC	0	0	0	0	0	-	-	-	-
CCOc1ccc(CNC(=O)c2ccc3c(c2)N(CC)CCS3)cc1	0	-6.6	0	0	0	81.7%	0	0	0
CC(C)c1ccc(N(CC(=O)NCc2ccco2)C(=O)CCC(=O)Nc2nccs2)cc1	0	0	0	0	0	-	-	-	-
COc1ccccc1NCC(O)Cn1c2ccccc2c2ccccc21 (stereo not given)	0	0	0	0	0	-	-	-	-
O=C(NCCCN1CCOCC1)c1cccs1	0	-8.8	-	0	-	79%	0	0	0
